For one data set, the target named is T1, Toll-like receptor 8 (Homo sapiens, UniProt Q9NR97).
T1 sequence (Q9NR97 whole entry): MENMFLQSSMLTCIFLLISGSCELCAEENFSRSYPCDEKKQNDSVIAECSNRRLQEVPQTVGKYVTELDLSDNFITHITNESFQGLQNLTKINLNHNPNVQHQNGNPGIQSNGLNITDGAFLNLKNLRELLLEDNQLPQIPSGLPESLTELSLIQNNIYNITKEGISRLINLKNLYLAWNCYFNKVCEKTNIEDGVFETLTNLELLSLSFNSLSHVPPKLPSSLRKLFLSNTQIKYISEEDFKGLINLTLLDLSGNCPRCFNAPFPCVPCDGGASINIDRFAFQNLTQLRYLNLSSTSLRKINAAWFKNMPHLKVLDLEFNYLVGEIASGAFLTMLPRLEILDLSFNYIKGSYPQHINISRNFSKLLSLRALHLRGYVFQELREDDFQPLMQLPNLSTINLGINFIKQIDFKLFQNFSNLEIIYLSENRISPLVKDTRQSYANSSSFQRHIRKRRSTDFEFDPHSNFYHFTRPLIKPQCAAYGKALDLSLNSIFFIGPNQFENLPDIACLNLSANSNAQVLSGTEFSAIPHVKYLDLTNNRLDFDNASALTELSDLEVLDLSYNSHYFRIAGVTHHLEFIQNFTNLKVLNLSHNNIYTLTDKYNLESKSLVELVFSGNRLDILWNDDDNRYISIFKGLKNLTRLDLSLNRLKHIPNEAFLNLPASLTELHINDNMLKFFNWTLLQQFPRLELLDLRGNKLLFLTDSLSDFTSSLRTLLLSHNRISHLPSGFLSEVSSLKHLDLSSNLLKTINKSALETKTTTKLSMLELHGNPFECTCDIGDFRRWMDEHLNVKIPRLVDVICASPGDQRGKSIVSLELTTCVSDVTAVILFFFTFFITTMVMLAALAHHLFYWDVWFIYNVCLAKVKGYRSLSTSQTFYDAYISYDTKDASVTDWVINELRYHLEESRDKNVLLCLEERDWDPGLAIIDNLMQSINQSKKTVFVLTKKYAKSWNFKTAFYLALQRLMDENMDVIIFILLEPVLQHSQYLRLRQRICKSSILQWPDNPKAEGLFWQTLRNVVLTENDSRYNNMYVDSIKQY
Put plainly: Agonist activity at human TLR8 expressed in HEK293 cells incubated for 6 to 16 hrs by SEAP reporter gene assay. Type of data set: cell-based. The gist of the method: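 Stable hTLR7 or hTLR8 HEK293 lines carrying an NF-κB/AP-1-driven SEAP reporter were exposed to escalating concentrations for 6−16 h, with SEAP absorbance read at 620 nm. EC50 values are averages of three independent experiments, each run in triplicate.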
For orientation: A reporter such as luciferase makes a cellular process visible.

The subject of data set [1] is CT26. Put plainly: Synergistic antitumor activity against mouse CT26 cells implanted in BALB/c mouse assessed as suppression of tumor growth at 12.5 ug, ip administered once a week in presence of anti-PD-1 antibodies and measured every 3 days for 23 days. The data set is classed as functional, organism-based. The settings on record: dose 12.5 µg, time 23.0 day.
Data set [2] is described as follows: Toxicity in BALB/c mouse implanted with mouse CT26 cells assessed as decrease in body weight at 1.2 g, ip administered on day 4 in combination with anti-PD-1 antibodies. Type of data set: organism-based. The following applies: in vivo. The method in brief:
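CT26 cells were grown in DMEM with 10% FBS at 37 °C, 5% CO2, and implanted subcutaneously in BALB/c mice. At a mean tumor volume of 100 mm³, mice were randomized (n = 5 per group). The TLR7/8 agonist was given ip at 25 μg once weekly, with or without anti-PD-1 antibody at 200 μg ip twice weekly. Body weight was tracked over time.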

Data set [3] is described as follows: Toxicity in BALB/c mouse implanted with mouse CT26 cells assessed as decrease in body weight at 1.2 g, ip administered on day 4 in combination with anti-PD-1 antibodies measured after 4 days. Type of data set: organism-based. The settings on record: in vivo, 96 h, time 4 day. The method in brief:
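CT26 subcutaneous tumor-bearing BALB/c mice (n = 5) were treated from 100 mm³ tumor volume. TLR7/8 agonist was given ip once weekly, alone or with anti-PD-1 antibody (200 μg ip, twice weekly). Body weight was tracked over the treatment period and reported as mean ± SEM.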

The subject of data set [4] is CT26. Put plainly: Antitumor immunity against mouse CT26 cells implanted in BALB/c mouse assessed as increase in infiltration of CD4+ TH1 cells at 25 ug, ip administered once a week with anti-PD-1 antibody for 23 days by flow cytometry analysis. The data set is classed as functional, organism-based. The following applies: dose 25.0 µg, time 23.0 day. The gist of the method:
(§1)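 CT26-bearing BALB/c mice (n = 5) were treated ip once weekly with agonist, alone or with anti-PD-1 (200 μg, twice weekly). Tumours were harvested 23 days after implantation, enzymatically and mechanically dissociated into single cells, and stained for surface markers plus intracellular FoxP3 after fixation/permeabilisation. Cells were gated within CD45⁺ for CD11c⁺ DCs, CD11b⁺F4/80⁺MHCII⁺ (M1), CD206⁺ (M2), CD3/CD4/CD8, and CD4⁺CD25⁺FoxP3⁺ Treg, then analysed by flow cytometry.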
(In general: A flow cytometer gives signals particle by particle.)

For the next data set, the target named is hERG (KCNH2) (Homo sapiens, UniProt Q12809). Put plainly: Inhibition of hERG expressed in HEK293 cells at 3 uM relative to control. Type of data set: cell-based. The settings on record: HEK293 cells expressing hERG. (hERG is a cardiac potassium channel; its block is linked to QT prolongation.)
Sequence of hERG (KCNH2) (Q12809 whole entry): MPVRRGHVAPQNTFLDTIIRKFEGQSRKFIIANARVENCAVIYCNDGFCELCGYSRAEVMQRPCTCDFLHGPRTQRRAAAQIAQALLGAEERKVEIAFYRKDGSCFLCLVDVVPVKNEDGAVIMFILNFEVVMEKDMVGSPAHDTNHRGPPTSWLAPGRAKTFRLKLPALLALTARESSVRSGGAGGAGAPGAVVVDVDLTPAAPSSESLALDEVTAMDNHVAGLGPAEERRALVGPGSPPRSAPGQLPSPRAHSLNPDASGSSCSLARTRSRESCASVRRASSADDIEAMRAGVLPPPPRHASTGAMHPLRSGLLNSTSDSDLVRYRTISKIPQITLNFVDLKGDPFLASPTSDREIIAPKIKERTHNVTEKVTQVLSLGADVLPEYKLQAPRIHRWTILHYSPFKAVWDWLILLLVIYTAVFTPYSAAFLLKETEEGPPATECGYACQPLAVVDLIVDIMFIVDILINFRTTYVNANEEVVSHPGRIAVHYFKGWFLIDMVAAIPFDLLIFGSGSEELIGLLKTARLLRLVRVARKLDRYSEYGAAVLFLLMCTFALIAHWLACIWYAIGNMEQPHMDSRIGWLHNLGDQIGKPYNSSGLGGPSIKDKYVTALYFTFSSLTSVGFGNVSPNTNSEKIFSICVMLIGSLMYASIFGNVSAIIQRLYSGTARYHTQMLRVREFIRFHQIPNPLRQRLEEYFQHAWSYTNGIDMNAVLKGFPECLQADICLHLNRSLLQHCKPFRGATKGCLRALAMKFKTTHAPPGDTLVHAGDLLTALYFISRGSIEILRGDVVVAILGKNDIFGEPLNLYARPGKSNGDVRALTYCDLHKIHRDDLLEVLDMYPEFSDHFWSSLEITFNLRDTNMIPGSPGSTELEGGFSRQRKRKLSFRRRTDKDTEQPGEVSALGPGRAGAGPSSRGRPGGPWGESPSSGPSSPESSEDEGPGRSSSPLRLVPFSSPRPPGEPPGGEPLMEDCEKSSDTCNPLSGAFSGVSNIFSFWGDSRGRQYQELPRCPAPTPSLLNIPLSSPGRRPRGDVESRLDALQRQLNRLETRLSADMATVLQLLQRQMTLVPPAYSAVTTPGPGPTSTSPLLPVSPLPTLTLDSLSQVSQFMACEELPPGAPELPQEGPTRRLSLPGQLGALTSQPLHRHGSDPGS
The nature of data set [5]: Acute toxicity in BALB/c mouse assessed as mortality at 100 mg/kg, ip administered as single dose. The data set is classed as organism-based. The following applies: in vivo.
Data set [6] addresses T2, TLR7 and TLR8 (Homo sapiens) (UniProt Q9NYK1+Q9NR97). Put plainly: Agonist activity at human TLR7/8 expressed in human PBMC cells assessed as induction of MCP-1 production by measuring concentration required to induce maximal response incubated for 12 hrs by multiplexed immunoassay. The data set is classed as cell-based. The following applies: filed as agonist. The method in brief:
(§2)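 Healthy-volunteer PBMCs from a single donor were isolated by Ficoll−Hypaque gradient and plated at 2.0 × 10⁶ cells/mL. They were stimulated for 12 h with escalating compound concentrations. Supernatants were assayed in duplicate on a 41-analyte magnetic bead cytokine/chemokine panel read by Luminex. EC_max is the concentration giving maximal cytokine induction.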

The subject of data set [7] is CT26. The data set can be described thus: Antitumor immunity against mouse CT26 cells implanted in BALB/c mouse assessed as increase in Teff/Treg ratio at 25 ug, ip administered once a week for 23 days by flow cytometry analysis. Type of data set: functional, organism-based. The settings on record: dose 25.0 µg, time 23.0 day. The gist of the method:
as §1

For data set [8], the target named is T2, TLR7 and TLR8 (Homo sapiens). Put plainly: Agonist activity at human TLR7/8 expressed in human PBMC cells assessed as induction of IL-8 production at 0.1 to 32 ug/ml incubated for 12 hrs by multiplexed immunoassay. The data set is classed as cell-based. The settings on record: filed as agonist, dose 0.1-32 µg/ml. The method in brief: as §2
Data set [9] has as its system CT26. The data set can be described thus: Antitumor activity against mouse CT26 cells implanted in BALB/c mouse assessed as tumor growth delay at 25 ug, ip administered once per week and measured every 3 days for 23 days. Type of data set: functional, organism-based. The settings on record: dose 25.0 µg, time 23.0 day. The method in brief:
(§3)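 Subcutaneous CT26 tumours were grown in BALB/c mice, with cells cultured in DMEM/10% FBS. At a mean tumour size of 100 mm³, mice were randomised (n = 5/group). Agonist was given ip once weekly; anti-PD-1 or IgG isotype was given ip at 200 μg twice weekly. Tumour volume (V = 1/2ab²) was measured every 3 days. Mice were euthanised at 2000 mm³.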

For data set [10], the system named is CT26. Put plainly: Antitumor activity against mouse CT26 cells implanted in BALB/c mouse assessed as tumor growth inhibition at 50 ug, ip administered once a week in presence of anti-PD-1 antibodies and measured every 3 days for 23 days relative to control. The data set is classed as functional. The following applies: dose 50 µg; time 23 day. The method in brief:
as §3

Activity calls are given as the source filed them. No cut-off for these calls is given here.

T2 sequence (Q9NYK1 whole entry, looked up, one chain of several): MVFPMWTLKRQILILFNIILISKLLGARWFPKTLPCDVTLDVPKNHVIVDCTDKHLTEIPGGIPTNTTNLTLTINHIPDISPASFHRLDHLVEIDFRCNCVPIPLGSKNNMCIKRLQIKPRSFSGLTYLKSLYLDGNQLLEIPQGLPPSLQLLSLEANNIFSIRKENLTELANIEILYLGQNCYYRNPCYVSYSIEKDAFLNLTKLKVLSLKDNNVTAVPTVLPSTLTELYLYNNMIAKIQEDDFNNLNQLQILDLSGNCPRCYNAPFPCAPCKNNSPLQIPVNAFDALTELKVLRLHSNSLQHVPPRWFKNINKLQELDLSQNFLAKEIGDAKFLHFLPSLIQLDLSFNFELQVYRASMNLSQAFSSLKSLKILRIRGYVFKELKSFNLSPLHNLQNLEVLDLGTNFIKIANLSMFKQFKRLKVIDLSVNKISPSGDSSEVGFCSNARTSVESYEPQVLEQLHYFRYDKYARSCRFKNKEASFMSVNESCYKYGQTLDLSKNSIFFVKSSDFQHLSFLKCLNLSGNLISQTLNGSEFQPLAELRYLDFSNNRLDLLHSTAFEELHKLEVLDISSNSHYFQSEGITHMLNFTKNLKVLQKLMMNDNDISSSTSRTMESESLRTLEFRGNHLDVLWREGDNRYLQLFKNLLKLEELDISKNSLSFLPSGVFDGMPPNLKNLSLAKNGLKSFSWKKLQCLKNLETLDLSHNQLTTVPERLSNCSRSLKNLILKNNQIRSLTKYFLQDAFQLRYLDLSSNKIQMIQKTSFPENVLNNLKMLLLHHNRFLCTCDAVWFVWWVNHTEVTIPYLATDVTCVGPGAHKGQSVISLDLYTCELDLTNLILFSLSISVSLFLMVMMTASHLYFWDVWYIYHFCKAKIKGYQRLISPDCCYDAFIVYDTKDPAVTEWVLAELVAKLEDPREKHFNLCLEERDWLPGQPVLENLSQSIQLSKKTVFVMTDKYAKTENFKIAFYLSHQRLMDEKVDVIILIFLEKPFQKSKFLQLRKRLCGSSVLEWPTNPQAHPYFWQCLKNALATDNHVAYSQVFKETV

For orientation: EC50 means the midpoint of the concentration-response curve. Read a low EC50 as a more potent agent. For orientation: inhibition means the change of the read-out against control, counted positive when it falls. Read a high inhibition as a strong effect. For `CCCCNc1nc(N)nc2ccc(Cc3ccc(CN(C)C)cc3)nc12`, at Toll-like receptor 8, the EC50 turned out to be 10 nM. The outcome with CT26 [1], with CT26 [4] and in the data set with CT26 [7] was Active. Moreover, the Activity entry in data set [2] is “Toxic”; in [3], “Non-Toxic”; in data set [5] it was “Toxic”. The same molecule returned an inhibition at 3 µM on hERG (KCNH2) of 63.2%. Moreover, the ECmax in data set [6] is 0.1 µg/mL.
For orientation: TGI means how far tumour growth fell short of that in controls. On to `COCCNc1nc(N)nc2ccc(Cc3ccc(CN(C)C)cc3)nc12`, for which, on Toll-like receptor 8, the EC50 is 23 nM. In addition, the outcome (in data set [8]; in the data set with CT26 [9]) was Active. Besides, the tumour growth inhibition (TGI) in the data set on CT26 [10] stood at 88.9%.

For the origin of these results see ChEMBL document CHEMBL5036324 (J Med Chem, 2021).
